This is an account of results in ChEMBL document CHEMBL4396885, “Thioether-based 2-aminobenzamide derivatives: Novel HDAC inhibitors with potent in vitro and in vivo antitumor activity” (Eur J Med Chem, 2019).

The subject of series [1] is HCT-116. The series is described as follows: Antiproliferative activity against human HCT116 cells assessed as growth inhibition at 2 uM after 72 hrs by CCK-8 assay relative to control. The settings on record: HCT-116, 72 h, read-out: GI. Format: functional. On the technique in general: Tetrazolium dyes change colour on reduction, which living cells bring about.
Series [2] has as its system HCT-116. The series is described as follows: Antiproliferative activity against human HCT116 cells assessed as growth inhibition at 8 uM after 72 hrs by CCK-8 assay relative to control. The settings on record: HCT-116, 72 h, read-out: GI. Format: functional.
Series [3] deals with SMMC-7721. Kind of series: Antiproliferative activity against human SMMC7721 cells assessed as decrease in cell viability after 72 hrs by CCK-8 assay. In kind it is functional, cell-based. The settings on record: SMMC-7721, 72 h. A digest of the protocol:
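Cells grown to 70–85% confluence (A375, A549, HCT116 in RPMI1640; HeLa, SMMC7721 in DMEM; 10% FBS, 37 °C, 5% CO2), seeded 4000/well, dosed after 12 h across a concentration range, incubated 72 h, then CCK-8 for 1 h; absorbance at 450 nm. IC50 as mean ± SD of three separate experiments.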

For series [4], the system named is NIH3T3. The series is described as follows: Cytotoxicity against mouse NIH/3T3 cells assessed as reduction in cell viability after 72 hrs by CCK-8 assay. In kind it is cell-based. The settings on record: NIH3T3, 72 h.
For series [5], the system named is A549. Kind of series: Induction of apoptosis in human A549 cells assessed as viable cells at 0.5 uM after 48 hrs by Annexin V-FITC/propidium iodide staining based flow cytometry (reference value: 98%). Format: functional. The settings on record: A549, 48 h, read-out: Activity. In short, it runs like this: (§1)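 A549 seeded 4×10⁶ cells/well, dosed after 12 h with compound at various concentrations, harvested after 48 h. Resuspended in annexin-binding buffer, stained with Annexin V-FITC and propidium iodide for 15 min in the dark, analysed by flow cytometry; means of three separate experiments.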
In general terms: A flow cytometer gives signals particle by particle.

Series [6] deals with A549. The series is described as follows: Induction of apoptosis in human A549 cells assessed as late apoptotic cells at 0.5 uM after 48 hrs by Annexin V-FITC/propidium iodide staining based flow cytometry (reference value: 0.637%). Format: functional. A digest of the protocol:
as §1

Series [7] has as its system A549. The series is described as follows: Induction of apoptosis in human A549 cells assessed as necrotic cells at 0.5 uM after 48 hrs by Annexin V-FITC/propidium iodide staining based flow cytometry (reference value: 0.135%). Format: functional. A digest of the protocol: as §1
Series [8] relates to A549. Kind of series: Cell cycle arrest in human A549 cells assessed as accumulation of cells at G2/M phase at 0.5 uM after 48 hrs by propidium iodide staining-based flow cytometry (reference value: 13.62%). In kind it is functional.
In series [9] the test system is A549. The series is described as follows: Cell cycle arrest in human A549 cells assessed as accumulation of cells at S phase at 1 uM after 48 hrs by propidium iodide staining-based flow cytometry (reference value: 12.83%). In kind it is functional.
Series [10] concerns A549. The series is described as follows: Cell cycle arrest in human A549 cells assessed as accumulation of cells at S phase at 2 uM after 48 hrs by propidium iodide staining-based flow cytometry (reference value: 12.83%). In kind it is functional.
The nature of series [11]: Half life in ICR mouse at 4 mg/kg, iv after 0.08 to 24 hrs by LC-MS/MS analysis. Format: ADME, organism-based. The settings on record: in vivo. In short, it runs like this: (§2)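 Male ICR mice (29.7~37.4 g), single iv dose 4 mg/kg in DMSO:40% SBE-β-CD 20:80 (v/v). Retro-orbital blood at 0.08–24 h into EDTA-K2 tubes; plasma protein-precipitated with acetonitrile containing internal standards, analysed by LC-MS/MS; n=3 per time point; noncompartmental analysis.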

Series [12] is described as follows: Clearance in ICR mouse at 4 mg/kg, iv after 0.08 to 24 hrs by LC-MS/MS analysis. The settings on record: in vivo. Format: ADME, organism-based. A digest of the protocol: as §2
Series [13] in a line: Toxicity against nude Balb/c mouse xenografted with human A549 cells assessed as no change in body weight at 25 mg/kg, ip administered twice per day for 21 days and measured every 3 days during compound dosing. In kind it is organism-based. The settings on record: in vivo. A digest of the protocol: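 Female BALB/c nude mice, 5–6 weeks, implanted s.c. in right axilla with 3×10⁶ A549 cells; randomized at ~95 mm³ tumor volume, 4 per group. Dosed ip 25 mg/kg twice daily for 21 days; vehicle controls got DMA & 5% Solutol HS-15 (5:95). Tumor size (V=length×width²/2) and body weight measured every 3 days; TGI from volume change relative to control.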

Series [14] relates to A549. The series is described as follows: Cell cycle arrest in human A549 cells assessed as increase in accumulation of cells at G2/M phase after 48 hrs by propidium iodide staining-based flow cytometry. Format: functional.

In the case of `CCc1ccc(SCc2ccc(C(=O)Nc3ccccc3N)cc2)cc1`, in series [1], the inhibition of growth at 2 µM turned out to be 40.7%. In addition, the inhibition of growth at 8 µM in series [2] came out at 79.1%. Besides, the half-inhibitory concentration (IC50) in series [3] is 1.75 µM; in series [4], 3.66 µM. In series [5], the viability at 0.5 µM was 80.8%. The Activity in series [6] is recorded as 7.08%; in series [7] it was 1.14%; in [8] it was 53.55%; in series [9], 9.74%; in series [10] it was 9.52%; in [13], “Non-Toxic”. Also, the Activity result in [14] was “Dose-dependent effect”. The compound further had a half-life in series [11] of 2.59 h. Also, the clearance in [12] was 76.3 mL/min/kg.
Take `COc1ccc(SCc2ccc(C(=O)Nc3ccccc3N)cc2)cc1`: the inhibition of growth at 2 µM in series [1] is 73.3%. Besides, in [2], the inhibition of growth at 8 µM is 90.1%. For the same compound, the IC50 worked out at 2.17 µM in [3] and 4.04 µM in series [4]. Also, in series [5], the viability at 0.5 µM stood at 66%. Further, the Activity is given as 15% in series [6]; 13.8% in series [7]; 18.07% in [8]; 20.63% in series [9]; 12.64% in series [10]; “Non-Toxic” in series [13]. In series [14], the Activity entry is “Dose-dependent effect”. The half-life in series [11] was 2.24 h. Also, in [12], the clearance came to 90.1 mL/min/kg.

The term IC50 denotes the concentration that inhibits the measured activity by half. Broadly, the half-life is the time in which the quantity being followed falls by half. By clearance is commonly meant a measure of how efficiently the substance is removed, as volume per time. High values mean a high capacity for elimination, low ones a low capacity for elimination.
